From ChEMBL document CHEMBL3872225, “Synthesis, binding assays, cytotoxic activity and docking studies of benzimidazole and benzothiophene derivatives with selective affinity for the CB2 cannabinoid receptor” (Eur J Med Chem, 2016)

How the values were obtained:
Cannabinoid receptor 1 = Cannabinoid receptor 1 (Homo sapiens, UniProt P21554); assay: Displacement of [3H]CP-55940 from human recombinant CB1 receptor expressed in HEK293 cell membranes incubated for 1.5 hrs
Method in brief: (§1)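 Membranes from HEK-293 cells overexpressing human CB1 or CB2 incubated with increasing compound concentrations and 0.5 nM [3H]CP-55,940 at 30 °C for 1.5 h. […] Selectivity index is Ki CB1/Ki CB2.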

[1] = biological target: Cannabinoid receptor 1 (CB1) (Homo sapiens, UniProt P21554); assay: Displacement of [3H]CP-55940 from human recombinant CB1 receptor expressed in HEK293 cell membranes at 1 uM incubated for 1.5 hrs relative to control; details: probe [3H]CP-55940
Method in brief: (§2)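 Single-point screen on HEK-293 membranes overexpressing human CB1 or CB2. […] Compounds displacing more than 50% at 1 μM went on to full curves.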

[2] = Cytotoxicity against human HL60 cells assessed as reduction in cell viability measured after 72 hrs by MTT assay; format: functional, cell-based; details: HL-60, 72 h
Method in brief: (§3)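 Cells kept in RPMI 1640 with 5% FBS, penicillin/streptomycin, 37 °C, 5% CO2. Seeded at 10,000 cells/well, then exposed to compounds at 0.001–10 μM in 5% FBS-RPMI for 72 h at 37 °C. MTT added for 4 h, formazan dissolved overnight in 10% SDS/0.1 mM HCl, absorbance read at 570 nm. […] Etoposide as positive control.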

[3] = Cytotoxicity against African green monkey Vero cells assessed as reduction in cell viability measured after 72 hrs by MTT assay; format: toxicity, cell-based; details: Chlorocebus sabaeus (African green monkey); method in brief: as §3
[4] = Cytotoxicity against resistant human HCT116 cells assessed as reduction in cell viability measured after 72 hrs by MTT assay; format: functional, cell-based; details: HCT-116, 72 h; method in brief: as §3
Homo sapiens = species: Homo sapiens; assay: Selectivity index, ratio of Ki for displacement of [3H]CP-55940 from human recombinant CB1 receptor to Ki for displacement of [3H]CP-55940 from human recombinant CB2 receptor; method in brief: as §1
Cannabinoid receptor 2 [5] = biological target: T1, Cannabinoid receptor 2 (Homo sapiens, UniProt P34972); assay: Displacement of [3H]CP-55940 from human recombinant CB2 receptor expressed in HEK293 cell membranes incubated for 1.5 hrs; method in brief: as §1
Cannabinoid receptor 2 [6] = biological target: T1, Cannabinoid receptor 2; assay: Displacement of [3H]CP-55940 from human recombinant CB2 receptor expressed in HEK293 cell membranes at 1 uM incubated for 1.5 hrs relative to control; method in brief: as §2
[7] = Cytotoxicity against human H1975-1 cells assessed as reduction in cell viability measured after 72 hrs by MTT assay; format: functional, cell-based; method in brief: as §3
[8] = Cytotoxicity against human HeLa cells assessed as reduction in cell viability measured after 72 hrs by MTT assay; format: functional, cell-based; method in brief: as §3

Cannabinoid receptor 1 (CB1), sequence (P21554 whole entry): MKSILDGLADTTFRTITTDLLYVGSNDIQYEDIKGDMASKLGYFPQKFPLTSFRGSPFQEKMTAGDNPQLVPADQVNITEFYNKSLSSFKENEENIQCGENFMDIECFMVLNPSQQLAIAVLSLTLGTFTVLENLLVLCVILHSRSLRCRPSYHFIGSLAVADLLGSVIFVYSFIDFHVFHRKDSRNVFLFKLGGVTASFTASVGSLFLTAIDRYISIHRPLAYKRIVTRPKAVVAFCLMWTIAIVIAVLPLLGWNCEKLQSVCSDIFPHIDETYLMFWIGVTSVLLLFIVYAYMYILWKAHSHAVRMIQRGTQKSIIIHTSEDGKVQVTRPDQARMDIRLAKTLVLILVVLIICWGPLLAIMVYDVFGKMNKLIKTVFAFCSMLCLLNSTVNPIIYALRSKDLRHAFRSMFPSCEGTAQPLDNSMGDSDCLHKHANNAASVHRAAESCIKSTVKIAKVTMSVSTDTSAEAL
Cannabinoid receptor 1, sequence (P21554 whole entry): as above
T1 sequence (P34972 whole entry): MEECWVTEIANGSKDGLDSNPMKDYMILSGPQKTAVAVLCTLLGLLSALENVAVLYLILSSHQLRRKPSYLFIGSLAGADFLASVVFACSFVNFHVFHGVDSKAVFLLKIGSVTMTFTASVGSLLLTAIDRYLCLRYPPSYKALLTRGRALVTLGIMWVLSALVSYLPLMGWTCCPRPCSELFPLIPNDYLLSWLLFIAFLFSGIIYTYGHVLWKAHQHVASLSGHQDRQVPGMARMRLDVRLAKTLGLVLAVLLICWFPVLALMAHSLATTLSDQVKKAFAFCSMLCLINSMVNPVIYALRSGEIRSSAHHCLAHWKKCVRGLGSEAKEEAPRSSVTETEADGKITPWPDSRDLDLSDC

| Structure (SMILES) | IC50 (Cannabinoid receptor 1) [µM] | Ki (Cannabinoid receptor 1) [µM] | inhibition at 1.5 h, 1 µM [1] [%] | IC50 [2] [µM] | IC50 at 72 h [3] [µM] | IC50 [4] [µM] | Ratio Ki (Homo sapiens) | IC50 (Cannabinoid receptor 2 [5]) [µM] | Ki (Cannabinoid receptor 2 [5]) [µM] | inhibition (Cannabinoid receptor 2 [6]) [%] | IC50 [7] [µM] | IC50 [8] [µM] |
| --- | --- | --- | --- | --- | --- | --- | --- | --- | --- | --- | --- | --- |
| COc1ccc(-c2sc3ccccc3c2C(=O)c2cccc3ccccc23)cc1 | 8.4 | 5.1 | > 50 | 0.071 | > 10 | > 10 | 17 | 1.4 | 0.3 | > 50 | > 10 | > 10 |
| O=C(c1cc2ccccc2s1)c1cccc2ccccc12 | 4.5 | 2.7 | > 50 | 0.051 | > 10 | > 10 | 2.7 | 4.1 | 1 | > 50 | > 10 | > 10 |
| O=C(c1cccc2ccccc12)c1csc2ccccc12 | > 10 | > 10 | > 50 | 0.058 | > 10 | > 10 | > 50 | 1.1 | 0.2 | > 50 | > 10 | > 10 |
| CC(C)(C)c1nc2ccccc2n1C(=O)c1cccc2ccccc12 | > 10 | > 10 | > 50 | 0.13 | > 10 | > 10 | > 125 | 0.3 | 0.08 | > 50 | > 10 | > 10 |
| CCCc1sc2ccccc2c1C(=O)c1ccc(OC)cc1 | > 10 | > 10 | > 50 | 0.08 | > 10 | > 10 | > 33 | 1.2 | 0.3 | > 50 | > 10 | > 10 |
| COc1ccc(C(=O)n2c(C3CCC3)nc3ccccc32)cc1 | > 10 | > 10 | > 50 | 0.047 | > 10 | > 10 | > 11 | 3.6 | 0.9 | > 50 | > 10 | > 10 |
| CCCCc1nc2ccccc2n1C(=O)c1ccc(OC)cc1 | > 10 | > 10 | > 50 | 0.061 | 0.17 | > 10 | > 6.25 | 6.3 | 1.6 | > 50 | > 10 | > 10 |
| CC(C)c1nc2ccccc2n1C(=O)c1cccc2ccccc12 | > 10 | > 10 | > 50 | 0.07 | 7.23 | 4.41 | > 20 | 2.1 | 0.5 | > 50 | > 10 | > 10 |
| CCCCCc1sc2ccccc2c1C(=O)c1ccc(OC)cc1 | > 10 | > 10 | > 50 | 0.083 | > 10 | > 10 | > 33 | 1.2 | 0.3 | > 50 | > 10 | > 10 |
| COc1ccc(C(=O)n2c(C(C)(C)C)nc3ccccc32)cc1 | > 10 | > 10 | > 50 | 0.055 | > 10 | 0.02 | > 16.7 | 2.4 | 0.6 | > 50 | > 10 | > 10 |
| COc1ccc(-c2nc3ccccc3n2C(=O)c2cccc3ccccc23)cc1 | 8.1 | 4.9 | > 50 | 0.146 | > 10 | 1.7 | 2.57 | 7.7 | 1.9 | > 50 | > 10 | > 10 |
| CCCc1nc2ccccc2n1C(=O)c1ccc(OC)cc1 | > 10 | > 10 | > 50 | 0.102 | 0.3 | 0.12 | > 5.26 | 7.6 | 1.9 | > 50 | > 10 | > 10 |
| COc1ccc(C(=O)c2c(CC(C)C)sc3ccccc23)cc1 | 7.6 | 4.6 | > 50 | 0.066 | > 10 | > 10 | 46 | 0.7 | 0.1 | > 50 | > 10 | > 10 |
| O=C(c1cccc2ccccc12)n1c(C2CCC2)nc2ccccc21 | 9.7 | 5.8 | > 50 | 0.18 | > 10 | > 10 | 4.14 | 5.5 | 1.4 | > 50 | > 10 | > 10 |
| COc1ccc(C(=O)n2c(C3CCCCC3)nc3ccccc32)cc1 | > 10 | > 10 | > 50 | 0.085 | 1.64 | > 10 | > 14 | 2.8 | 0.7 | > 50 | > 10 | > 10 |
| O=C(c1cccc2ccccc12)n1c(C2CCCCC2)nc2ccccc21 | 4.9 | 2.9 | > 50 | 0.22 | > 10 | 3.02 | 7.25 | 1.7 | 0.4 | > 50 | > 10 | > 10 |
